In all, about 1,200 compounds went through this assay and about 770 (64%) were called active. The set was probably picked from earlier hits. The list is a sample of the results. Values without a mark were called inactive.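 How the source made its calls: active means percent activation of the STAT3 luciferase reporter above a set limit taken from the earlier primary screen (cut at about 130% in these data); inactive means the rest.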
Assay: enhancers of IL-6 STAT3 signaling – U3A cells, luciferase, luminescence, confirmation (AID 1267);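 further: 0% = background signal of medium plus substrate and 100% = median of IL-6 with DMSO wells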
Conditions: U3A STAT3-luciferase reporter, IL-6 potentiation, at 5.7 µM, active compounds read high
In short: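 assay system = STAT1-null U3A cells carrying STAT3-luciferase reporter | also added = IL-6 stimulus at 33 ng/mL final | dosing = 5.7 µM single dose | times = compound 1 h and IL-6 6 h, 37 °C | detection = luminescence | measure = % potentiation versus median IL-6 plus DMSO wells, background-subtracted | control set = IL-6 + DMSO wells, media-only blank | replicates = triplicate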

Q: With `CCC/C(=N\O)c1c[nH]c2ccccc12` as the molecule, how does the potentiation (% of control) read?
A: 143% (active)

Q: Which potentiation (% of control) does the source give for `COc1cc(-n2c(=S)[nH]c3ccc(C)cc3c2=O)c(Cl)cc1Cl` here?
A: 129%

— PubChem BioAssay AID1267 (The Scripps Research Institute Molecular Screening Center, 2008)
